# Env fusion inh – inhibitors of HIV Env-mediated cell fusion; inhibition, % at 12.3 µM; 1.1% of 360,000 active; AID 651610; HeLa-JRFL Env/CEM21 cell fusion, luciferase;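 active = mean replicate inhibition score of at least 50 and every replicate individually at or above 50; inconclusive = only one of the two criteria met; inactive = mean below 50 and not all replicates reaching 50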;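 also: 0% = plate neutral controls and 100% = maraviroc near 300 nM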
# PGC1a acetyl inh – lowers PGC1a acetylation signal in U2OS cells; AlphaScreen anti-acetyl-lysine; with virally co-expressed GCN5 acetyltransferase; inhibition, % at 15.6 µM; 0.17% of 350,000 active; AID 651687;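 active = every replicate shows inhibition of at least 40%; inconclusive = mean inhibition at least 40% but some replicate below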;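 also: 0% = neutral control wells and 100% = positive control wells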
# PAX8 inh HTS – inhibitors of PAX8 transcriptional activity in RMG-I cells; 1.2% of 360,000 active; AID 652154; inhibition, % at 12.6 µM; RMG-I TPO-luciferase reporter, SteadyGlo, 24 h;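 active = mean replicate inhibition at least 60% with every replicate also reaching 60%; inconclusive = only one of the two criteria is met; inactive = mean below 60% and not all replicates reaching 60%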;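 also: luciferase light reporting Pax8 driven TPO promoter activity; plate controls were median of neutral control wells for no effect and mitoxantrone controls for full effect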
# EWS-Fli inh – EWS/Fli transcriptional activity inhibition; A673 NR0B1-luciferase reporter, viability-normalised; inhibition, % at 12.6 µM; 0.67% of 350,000 active;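 active = mean inhibition of at least 50% after viability correction, with every replicate also passing that limit; inconclusive = mean reaches 50% but only one of two replicates passes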;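 also: firefly luciferase signal divided by Alamar Blue viability fluorescence both relative to DMSO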
# FN deposit inh – fibronectin deposition inhibition; AH1F fibroblasts, Alexa488-fibronectin deposition fluorescence, overnight; inhibition, % at 12.6 µM; 0.086% of 350,000 active;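 active = mean inhibition across replicates of 30% or more, regardless of how many single replicates reach that level; inconclusive = mean under 30% yet at least half of replicates reach 30%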;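 also: positive control wells lacked labelled fibronectin entirely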
#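 Material: AH1F fibroblasts assembling fluorescent fibronectin matrix; amount: 10000 AH1F cells/well; medium: DMEM, 2% serum; reagent: Alexa488-fibronectin, 24 nM final in well; dosing: single compound dose, delivered by pin transfer; incubation: 1 h adhesion, overnight exposure; detection: fluorescence after three HBSS washes, excitation 485 nm, emission 525 nm; measure: fibronectin deposition inhibition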
# CFTR F508del cor – correctors of CFTR F508del function in bronchial epithelial cells; CFBE cells, YFP halide quenching; stimulated with forskolin plus potentiator P3; % fluorescence drop versus neutral controls; activity (quench increase), % at 7.58 µM; 0.36% of 350,000 active; AID 720511;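 active = mean added fluorescence quench of at least 8% versus neutral control, with both replicates also reaching 8%; inconclusive = only one of the mean or replicate conditions met; inactive = mean below 8% and not both replicates reaching 8%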;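 also: cells transiently co-express mutant CFTR-F508del with the halide-sensitive YFP; corrector assay measuring rescue of mutant channel to the surface after 24 h compound exposure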
# The depositor's hits bear a star; i = inactive; u = inconclusive; x = no result given; ! = a repeat was not active; [ ] = another dose, or the depositor's remark. A selection: hits, their analogues and other compounds. The true share with any hit is near 2.3%.
SMILES,Env fusion inh,PGC1a acetyl inh,PAX8 inh HTS,EWS-Fli inh,FN deposit inh,CFTR F508del cor
Cc1cc(C2=NNC(=NC3CC3)SC2)c(C)n1Cc1ccco1,13,x,6,72*,1,x
C[C@H](CO)N1C[C@H](C)[C@H](CN(C)C(=O)[C@H](Cc2ccccc2)N(C)C)OCc2ccccc2-c2c(n(C)c3ccccc23)C1=O,46[16.7 µM],6,116*,14,13,1
C[C@@H]1CCCCO[C@H](CN(C)C(=O)NC2CCCCC2)[C@H](C)CN([C@H](C)CO)C(=O)c2cc(NS(C)(=O)=O)ccc2O1,-12[16.7 µM],-1,2,0,-3,2
CCC(=O)Nc1ccc2c(c1)C(=O)N(C)[C@H]1CC[C@H](CC(=O)O)O[C@@H]1CO2,x,-1,-1,-5,-21,0
OC[C@@H]1CN(Cc2ccccc2)C[C@H](n2cnc3c(NCc4ccncc4)ncnc32)O1,59*,1,-19,0,-10,-3
CCCn1c(C2CCCN2c2nc(-c3cccc(Br)c3)cs2)nc2cc(Cl)c(Cl)cc21 (stereo not drawn),x,4,19,4,-24,3
COCC(=O)Nc1ccc2c(c1)[C@H]1C[C@@H](CC(=O)NCc3ccc(Cl)cc3)O[C@@H](CO)[C@H]1O2,12[16.7 µM],2,-3,6,1,-5
COc1ccc2[nH]c3c(=S)nc[nH]c3c2c1,-41,x,-34,-15,2,1
COc1ccc(-n2c(C)cc(C3=NNC(=NC4CC4)SC3)c2C)cc1,-13,-4,-52,10,-17,0
CCN(CC)c1ccc(C2=NNC(=O)CC2C)cc1[N+](=O)[O-] (stereo not drawn),87*,8,x,x,-4,x
CO[C@@H](C(=O)N(C)C[C@H]1OCc2ccccc2-c2c(n(C)c3ccccc23)C(=O)N([C@@H](C)CO)C[C@@H]1C)c1ccccc1,55*[16.7 µM],14,11,13,-8,0
CC(C)CN(C(=O)COC(=O)C12CC3CC(CC(O)(C3)C1)C2)c1c(N)n(Cc2ccccc2)c(=O)[nH]c1=O,x,-8,16,7,-2,-1
Cc1ccc(S(=O)(=O)N2CCN(CC(=O)Nc3ccc(N4CCOCC4)cc3)CC2)cc1C,x,x,74*,-98,6,0
C=CC[C@H](CC(=O)NCCO)C(=O)N[C@@H](COC(=O)[C@@H](CC=C)Cc1ccc(F)cc1)Cc1ccccc1,79*,4,0,-7,-13,-3
COCCNC(=O)C[C@H]1C[C@H]2c3cc(NC(=O)C4CCC4)ccc3O[C@H]2[C@H](CO)O1,-14[16.7 µM],6,-5,-10,x,0
CN1C[C@@H]2[C@@H]3C(=O)N(Cc4ccccc4)C(=O)[C@@H]3[C@](Cc3ccccc3)(C1=O)N2C(=O)c1ccc(C(C)(C)C)cc1,12,x,99*,21,1,-1
CC(C)NC(=O)N1C[C@@H]2C(c3ccc(Br)cc3)[C@H](C1)N2Cc1ccc(F)cc1 (stereo partly drawn),x,x,x,x,-19,x
COc1ccc(CC(=O)N2N=C(c3ccncc3)CC2(O)C(F)(F)F)cc1 (stereo not drawn),-9,x,31,53*,-10,6
Cc1cccc(N2CCN(Cc3cn(C)nc3-c3ccccc3F)CC2)n1,2,-1,12,59*,5,9.1*
Cc1nc2nc(SCC(=O)c3cccc([N+](=O)[O-])c3)[nH]c2cc1Br,x,1,-7,x,-3,x
COc1ccccc1S(=O)(=O)N1CC[C@@H]2[C@@H](CO)N(C)c3ccc(-c4ccc(F)cc4)cc3[C@@H]21,x,11,30,35,2,12*
O=C(c1cccnc1)N1C[C@H]2[C@@H](c3ccccc31)[C@H](CO)N2CC1CCCC1,x,-2,8,-6,32*,1
C[C@@H]1CN([C@H](C)CO)C(=O)c2cc(NC(=O)CCCN(C)C)ccc2O[C@H]1CN(C)C(=O)Nc1ccccc1,x,-5,-1,-8,x,0
COc1cccc(NC(=O)N2CC(=O)N3[C@@H](CO)[C@@H](c4ccc(C#CC5CCCC5)cc4)[C@@H]3C2)c1,x,-2,13,-2,3,1
Cc1ccc(S(=O)(=O)Nc2ccc3c(c2)C(=O)N([C@@H](C)CO)C[C@H](C)[C@H](CN(C)S(=O)(=O)c2ccccc2)OCCCC[C@H](C)O3)cc1,u,-6,67*,12,-6,-1
SMILES,Env fusion inh,PGC1a acetyl inh,PAX8 inh HTS,EWS-Fli inh,FN deposit inh,CFTR F508del cor
Cc1ccc2[nH]c3c(c2c1)CN(C(=O)CN1c2ccc(F)cc2CCC1C)CC3 (stereo not drawn),60*,x,x,x,4,x
CNC[C@H]1OCCCC[C@@H](C)Oc2ccc(NC(=O)Nc3ccc(F)cc3)cc2C(=O)N([C@@H](C)CO)C[C@H]1C,15[16.7 µM],-14,-13,-1,x,-1
O=C(Nc1ccc(Cl)c(Cl)c1)N[C@@H]1CC[C@@H](CCn2cc(C3CCCCC3)nn2)O[C@@H]1CO,67*![16.7 µM],-9,-25,5,-1,1
CCc1c(C)nc2ncnn2c1NCCc1ccc(OC)cc1,x,-12,x,48,x,11*
COc1cc2c(cc1OC)C(c1cccs1)N(C(=O)C(C)C)CC2 (stereo not drawn),-72,-2,x,x,x,x
O=C(Cn1ncc(Cl)c(Cl)c1=O)NC1CCCCC1,x,x,54,51*,x,-10
CO[C@H]1CN(C)C(=O)c2ccc(NC(=O)NC(C)C)cc2OC[C@@H](C)N(Cc2cncnc2)C[C@@H]1C,x,-2,x,0,-4,0
Cc1c(C(=O)NCc2ccc(F)cc2)c(-c2ccccc2)nn1-c1ccccc1,-12,5,21,x,-3,x
CCN(CC)CCNc1ccc(CO)c2sc3ccccc3c(=O)c12,-30,5,20,21,9,5
O=C(N/N=C/c1cc2c3c(c1O)CCCN3CCC2)c1ccccc1O,-16,x,62*,11,x,8.3*
CS(=O)(=O)Nc1ccc2c(c1)[C@@H]1C[C@H](CC(=O)NCc3ccc(Oc4ccccc4)cc3)O[C@@H](CO)[C@@H]1O2,4[16.7 µM],-18,85*,43,-12,2
COc1cccc(-c2ccc3c(c2)[C@H]2[C@H](CCN2C(=O)NC2CCCCC2)[C@@H](CO)N3C)c1,37[16.7 µM],13,96*,-12,1,1
O=C1c2ccc3c4c(ccc(c24)C(=O)N1c1cccc(O)c1)CC3,24,x,-1,-3,-7,0
C[C@@H]1CN([C@H](C)CO)S(=O)(=O)c2ccc(C#Cc3ccccc3F)cc2O[C@H]1CN(C)C(=O)c1ccc2c(c1)OCO2,-13,-2,63*!,15,8,4
CO[C@H]1CN(C)C(=O)c2cc(NC(=O)Nc3ccccc3)ccc2OC[C@H](C)N(C(=O)CN(C)C)C[C@H]1C,x,2,x,-7,25,0
COc1ccc2c3c(n(C)c2c1)[C@@H](CO)N(C(=O)Nc1ccc(F)cc1)CC31CCN(S(=O)(=O)c2cccc(C)c2)CC1,x,-12,81*,-1,12,2
Cc1cccc(N2CN(Cc3ccco3)CNC2=S)c1C,-50,1,-7,x,x,x
Cc1ccc(OCC(=O)Nc2ccc3c(c2)nc(CCN2CCN(c4ccccn4)CC2)n3C)cc1,61*,x,52,16,7,0

# Source: PubChem (Broad Institute)
